Assay results taken from PMC3755765 (ChemMedChem, 2013).
Values after ≈ are worked out from the molar mass of the structure shown. Values joined by “and” are separate entries in the source; they are usually repeats but may differ in a detail not shown here. Identical values can stand only once. “Also recorded” adds a separate entry of the source. Like-named read-outs stand apart in the source and are kept apart here.

Key:
[1] = Experimental Caco-2 permeability; details: human, Caco-2
T. gondii tachyzoites = test: Parasite tissue culture assay: inhibition of T. gondii tachyzoites in HFF; type: cell-based, Toxoplasma gondii; details: for MIC50 / IC50: Toxoplasma gondii; for Activity in the parasite-based assay: T. gondii tachyzoites
T. gondii = T. gondii mouse infection model; type: in vivo; details: mice; for Effect on parasite burden compared to triclosan (Xenogen camera images): 10mg/ml; for Effect on parasite growth in vivo: 50mg/kg (results not shown)
[2] = Intrinsic clearance in human liver microsomes; type: in vitro ADME
Toxicity in mice = type: in vivo
[3] = system: Human Foreskin Fibroblasts (HFF); test: Toxicity for host cells; details: for Parasite tissue culture assay HFF (HFF toxicity): human foreskin fibroblasts, highest concentration tested 10 μM
[4] = Intrinsic clearance in human cryopreserved hepatocytes; type: in vitro ADME; details: human
[5] = system: human cryopreserved hepatocytes; test: as above; type: in vitro ADME
TgENR = target: T1, TgENR (Toxoplasma gondii, UniProt Q6UCJ9); test: TgENR enzyme assay; type: biochemical; details: for inhibition at 1 µM: read-out: Cpd. conc. [1 μM]/% Inh.: percentage of inhibition of TgENR; for Activity in the enzyme-based assay: purified TgENR
T1 sequence (Q6UCJ9 28-417): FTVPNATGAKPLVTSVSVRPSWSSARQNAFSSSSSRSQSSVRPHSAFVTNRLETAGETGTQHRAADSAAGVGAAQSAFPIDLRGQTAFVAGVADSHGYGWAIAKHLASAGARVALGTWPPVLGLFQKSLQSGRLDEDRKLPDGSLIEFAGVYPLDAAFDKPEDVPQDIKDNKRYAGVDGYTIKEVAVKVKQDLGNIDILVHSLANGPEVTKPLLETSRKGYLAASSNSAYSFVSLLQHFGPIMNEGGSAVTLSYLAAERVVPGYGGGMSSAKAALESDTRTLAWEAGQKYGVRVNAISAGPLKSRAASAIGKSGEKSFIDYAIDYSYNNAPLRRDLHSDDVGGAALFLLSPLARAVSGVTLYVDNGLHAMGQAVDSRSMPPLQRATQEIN

[6] = system: P. falciparum strain D6 (CDC/Sierra Leone); test: Malaria SYBR Green I-based fluorescence assay, strain D6; type: cell-based; details: Plasmodium falciparum, D6, 72 h, read-out: SYBR Green D6 IC50
Method in brief: (§1)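 Late-ring or early-trophozoite parasites at 0.3% starting parasitemia and 2% hematocrit were added to plates predosed with quadruplicate 12-point two-fold dilutions in DMSO (final […]), with mefloquine as reference. Plates were incubated 72 h at 37°C under 5% CO2/5% O2/90% N2, lysed with Tris/EDTA/Triton X/saponin buffer with SYBR Green I (final 10x), kept dark 24 h at RT, and read as RFU. A chloroquine batch control at 2000 ng/ml validated each run.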

[7] = system: P. falciparum strain TM91C235 (WRAIR, Thailand, chloroquine resistant); test: Malaria SYBR Green I-based fluorescence assay, strain TM91C235; type: cell-based; details: Plasmodium falciparum, 72 h, read-out: SYBR Green C235 IC50
Method in brief: as §1

Caco-2 = test: Experimental Caco-2 permeability; details: experimental, Contract Research Organization
in vitro = details: human, Caco-2
[8] = 72 h, read-out: Parasite tissue culture assay MIC50
[9] = 75 mg/kg, day 5 after infection, 75 mg/kg

Compound | MIC50 (T. gondii tachyzoites; [8]) [µM] | Effect on parasite burden in vivo (T. gondii; 10 mg/kg) | Parasite tissue culture assay HFF (HFF toxicity) [3] [µM] | inhibition at 1 µM (TgENR) [%] | IC50 [6] | Activity in the parasite-based assay (T. gondii tachyzoites) | Activity in the enzyme-based assay (TgENR) | IC50 [7] | also measured
Oc1cc(Cl)ccc1Oc1ccc(Cn2ccnn2)cc1Cl [Compound 16c, 5-Chloro-2-[2-chloro-4-[(1H-1,2,3-triazol-1-yl)methyl]phenoxy]phenol] | 0.25 (≈ 0.084 µg/mL) | neither of those analogs reduced the parasite burden; also recorded: no effect | >10 | 91 | – | – | – | – | Papp [1]: 26.3 ×10⁻⁶ cm/s; IC50 (T. gondii tachyzoites; read-out: IC50 (MIC50) against Toxoplasma gondii tachyzoites): 250 nM; Effect on parasite burden compared to triclosan (Xenogen camera images) (T. gondii): reduced effect; Effect on parasite growth in vivo (T. gondii): not evident; Effect on parasite burden in vivo (T. gondii; [9]): protected the mice by decreasing parasite burden; also recorded: effective in reducing parasite burden; half-life [2]: > 60 min; Toxicity in mice relative to triclosan (fold less toxic) (Toxicity in mice): 10 fold; Toxicity to the host cells [3]: without apparent toxicity to the host cells; half-life [4]: 29 min; Compound left unmetabolized ([5]; after 60 min): 20%; Compound remained intact ([5]; after 120 min): 5%
Cc1cc(CC(=O)NCc2ccc(Oc3ccc(Cl)cc3O)c(Cl)c2)on1 [Compound 37c, N-[3-Chloro-4-(4-chloro-2-hydroxyphenoxy)benzyl]-2-(3-methyl-1,2-oxazol-5-yl)acetamide] | > 10 | neither of those analogs reduced the parasite burden; also recorded: no effect | – | 96 | – | – | – | – | Effect on parasite burden compared to triclosan (Xenogen camera images) (T. gondii): reduced effect; Effect on parasite growth in vivo (T. gondii): not evident; Effect on parasite burden in vivo (T. gondii; [9]): protected the mice by decreasing parasite burden; also recorded: effective in reducing parasite burden; Toxicity in mice relative to triclosan (fold less toxic) (Toxicity in mice): 10 fold
Oc1cc(CNC2CCCCC2)ccc1Oc1ccc(Cl)cc1Cl [Compound 39b, 5-[(Cyclohexylamino)methyl]-2-(2,4-dichlorophenoxy)phenol] | 4 (≈ 1.47 µg/mL) | – | >10 | 34 | 30 nM and 0.0119 µg/mL | activity comparable to or better than that of triclosan | completely inactive | 80 nM and 0.0276 µg/mL | –
CCC(=O)c1ccc(Oc2ccc(Cl)cc2Cl)c(O)c1 [Compound 43a, 1-[4-(2,4-Dichlorophenoxy)-3-hydroxyphenyl]propan-1-one] | – | – | >10 | 85 | 2.75 µM and 0.857 µg/mL | ineffective | only weak activity; also recorded: only weak inhibition | > 2 µg/mL | IC50 (T. gondii tachyzoites; [8]): > 10000 nM
O=C(c1ccccc1)c1ccc(Oc2ccc(Cl)cc2Cl)c(O)c1 [Compound 43b, [4-(2,4-Dichlorophenoxy)-3-hydroxyphenyl](phenyl)methanone] | > 10 | – | >10 | 78 | > 2 µg/mL | ineffective | only weak activity; also recorded: only weak inhibition | > 2 µg/mL | IC50 (TgENR): 750 nM
Oc1cc(Cl)ccc1Oc1ccc(Cl)cc1Cl [Triclosan, triclosan, reference compound] | 3 (≈ 0.869 µg/mL) | effective; also recorded: demonstrated efficacy | > 10 | 97 | – | – | – | – | IC50 (T. gondii tachyzoites; [8]): 250 nM
COc1cc2c(c(OC)c1OC)-c1ccc(OC)c(=O)cc1[C@@H](NC(C)=O)CC2 [colchicines, reference compound] | – | – | – | – | – | – | – | – | Caco-2 permeability (Caco-2): 1e-07 cm/s
CC(C)NCC(O)COc1cccc2ccccc12 (stereo not drawn) [propranolol] | – | – | – | – | – | – | – | – | Papp (in vitro): 51.1 ×10⁻⁶ cm/s
